How the values were obtained:
[1] = Partition coefficient (logP); format: physicochemical; details: octanol/water
Procedure, shortened: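 Octanol/water partition at pH 7.4, measured by low-volume shake flask. Drug in both the octanol and buffer phases quantified by HPLC.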

SCC-7 [2] = experiment: Inhibitory concentration against murine SCCVII cell line under hypoxic condition; format: functional, cell-based; details: Mus musculus
Procedure, shortened: (§1)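 SRB proliferation assay in 96-well plates. SCCVII (200 cells) or HT-29 (1000 cells) seeded in αMEM + 10% FCS with glucose (17 mM final) and 100 μM 2'-deoxycytidine, then attached for 3 h. Cells exposed for 4 h at 37 °C to 2-fold serial dilutions in triplicate, either oxic (20% O2, 5% CO2) or in an anaerobic chamber (<0.001% O2). After washing, cells grew for 5 (oxic) or 6 (anoxic) days before SRB staining. IC50 values are the mean of three independent experiments.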

SCC-7 [3] = experiment: Inhibitory concentration against murine SCCVII cell line under aerobic condition; format: functional, cell-based; details: Mus musculus; procedure, shortened: as §1
SCC-7 [4] = experiment: Interexperimental ratio of hypoxic TPZ C10 to hypoxic BTO C10 using murine SCCVII cell line; format: functional, Mus musculus
HT-29 [5] = experiment: Inhibitory concentration against human adenocarcinoma HT-29 cell line under hypoxic condition; format: functional, cell-based; procedure, shortened: as §1
HT-29 [6] = experiment: Inhibitory concentration against human adenocarcinoma HT-29 cell line under aerobic condition; format: functional, cell-based; procedure, shortened: as §1
HT-29 [7] = experiment: Interexperimental ratio of hypoxic TPZ C10 to hypoxic BTO C10 using human adenocarcinoma HT-29 cell line; format: functional
[8] = Interexperimental difference between the hypoxic and aerobic cytotoxicity using human adenocarcinoma HT-29 cell line; format: functional
[9] = Interexperimental difference between the hypoxic and aerobic cytotoxicity using murine SCCVII cell line; format: functional, SCC-7
[10] = Concentration required to reduce plating efficiency to 10 percent of controls, under aerobic conditions in mouse SCCVII tumor cells.; format: functional, SCC-7
Procedure, shortened: (§2)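 SCCVII cells plated in glass dishes (2×10^5 to 1×10^6 per dish) 1–2 days ahead. Drug freshly dissolved, given in complete medium for 1 h at 37 °C with shaking. Hypoxia (<200 ppm O2) by repeated evacuation/flushing with 95% N2 + 5% CO2; aerobic controls flushed with 95% air + 5% CO2. Cells washed, trypsinized, replated. Crystal violet stain after 10–14 days, >50-cell colonies scored. C10 is the concentration giving 10% of control plating efficiency.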

[11] = Concentration required to reduce plating efficiency to 10 percent of controls, under hypoxic conditions in mouse SCCVII tumor cells.; format: functional, SCC-7; procedure, shortened: as §2
[12] = Intraexperimental ratio of hypoxic TPZ C10 to hypoxic BTO C10 in mouse SCCVII tumor cells.; format: functional, SCC-7
Procedure, shortened: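 Computed within each experiment from the clonogenic SCCVII assay (1 h drug exposure, hypoxia <200 ppm O2 by gas evacuation/flushing, colony counting after 10–14 days). RHT = C10 of TPZ under hypoxia divided by C10 of the analogue under hypoxia.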

[13] = Intraexperimental difference between the hypoxic and aerobic cytotoxicity in mouse SCCVII tumor cells; format: functional, SCC-7
Procedure, shortened: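 Clonogenic SCCVII survival after 1 h drug exposure at 37 °C, either hypoxic (<200 ppm O2, 95% N2/5% CO2) or aerobic (95% air/5% CO2). Colonies of >50 cells counted after 10–14 days. HCR = aerobic C10 / hypoxic C10, with both values from the same experiment.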

logP [1]: 0.81 | IC50 (SCC-7 [2]): 0.92 µM | IC50 (SCC-7 [3]): 23.9 µM | IC50 (HT-29 [5]): 2.1 µM | IC50 (HT-29 [6]): 79.1 µM
SMILES: Nc1n[n+]([O-])c2cc(C(F)(F)F)ccc2[n+]1[O-]
RHT (SCC-7 [4]): 2.6 | RHT (HT-29 [7]): 2.5 | HCR [8]: 35.7 | HCR [9]: 27.7 | C10 [10]: 305 µM | C10 [11]: 9.14 µM | RHT [12]: 1.1 | HCR [13]: 33.3
